Measured values reported in paper PMC3690701 (Bioorganic & medicinal chemistry, 2011).

Assays:
human Pgp = human Pgp (Homo sapiens, UniProt P08183); details: for logIC50: fitted parameter±standard error, GraphPad Prism, R123 efflux, MDCKII-MDR1
Pgp/BCRP at the BBB [1] = assay: small-animal PET of [18F]4b in rats before/after unlabelled 1; assay type: in vivo, rat; details: 25 min after tracer injection, scanned 2 h after 1 (5 mg/kg), p=0.0002
Outline: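 Naïve rats were kept under isoflurane (2.5% induction, 1.5–2% maintenance) at about 38°C, with femoral artery and vein catheters. The tracer was given as an i.v. bolus (33±3 MBq) in saline/EtOH/PEG300 (50/15/35). Arterial samples were gamma-counted, and whole-brain TACs were expressed as SUV. Groups were compared by 2-tailed Student's t-test.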

[2] = assay type: in vivo, rat
[3] = plasma protein binding by ultrafiltration; assay type: in vitro ADME, rat; details: 30 min at 37°C, n=3
Outline: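 Fresh plasma from naïve rats was incubated with the 18F-labelled tracer for 30 min at 37°C. Bound and free tracer were then separated by ultrafiltration through centrifugal filter devices.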

Pgp/BCRP at the BBB [4] = details: mouse brain, unlabelled 1 0.1-10 mg/kg i.v.; cited from earlier work
Pgp = details: cited from earlier work
human BCRP = details: 3H-labelled tariquidar 1 nM, reversed by fumitremorgin C; cited from earlier work

Chain of human Pgp (P08183 whole entry): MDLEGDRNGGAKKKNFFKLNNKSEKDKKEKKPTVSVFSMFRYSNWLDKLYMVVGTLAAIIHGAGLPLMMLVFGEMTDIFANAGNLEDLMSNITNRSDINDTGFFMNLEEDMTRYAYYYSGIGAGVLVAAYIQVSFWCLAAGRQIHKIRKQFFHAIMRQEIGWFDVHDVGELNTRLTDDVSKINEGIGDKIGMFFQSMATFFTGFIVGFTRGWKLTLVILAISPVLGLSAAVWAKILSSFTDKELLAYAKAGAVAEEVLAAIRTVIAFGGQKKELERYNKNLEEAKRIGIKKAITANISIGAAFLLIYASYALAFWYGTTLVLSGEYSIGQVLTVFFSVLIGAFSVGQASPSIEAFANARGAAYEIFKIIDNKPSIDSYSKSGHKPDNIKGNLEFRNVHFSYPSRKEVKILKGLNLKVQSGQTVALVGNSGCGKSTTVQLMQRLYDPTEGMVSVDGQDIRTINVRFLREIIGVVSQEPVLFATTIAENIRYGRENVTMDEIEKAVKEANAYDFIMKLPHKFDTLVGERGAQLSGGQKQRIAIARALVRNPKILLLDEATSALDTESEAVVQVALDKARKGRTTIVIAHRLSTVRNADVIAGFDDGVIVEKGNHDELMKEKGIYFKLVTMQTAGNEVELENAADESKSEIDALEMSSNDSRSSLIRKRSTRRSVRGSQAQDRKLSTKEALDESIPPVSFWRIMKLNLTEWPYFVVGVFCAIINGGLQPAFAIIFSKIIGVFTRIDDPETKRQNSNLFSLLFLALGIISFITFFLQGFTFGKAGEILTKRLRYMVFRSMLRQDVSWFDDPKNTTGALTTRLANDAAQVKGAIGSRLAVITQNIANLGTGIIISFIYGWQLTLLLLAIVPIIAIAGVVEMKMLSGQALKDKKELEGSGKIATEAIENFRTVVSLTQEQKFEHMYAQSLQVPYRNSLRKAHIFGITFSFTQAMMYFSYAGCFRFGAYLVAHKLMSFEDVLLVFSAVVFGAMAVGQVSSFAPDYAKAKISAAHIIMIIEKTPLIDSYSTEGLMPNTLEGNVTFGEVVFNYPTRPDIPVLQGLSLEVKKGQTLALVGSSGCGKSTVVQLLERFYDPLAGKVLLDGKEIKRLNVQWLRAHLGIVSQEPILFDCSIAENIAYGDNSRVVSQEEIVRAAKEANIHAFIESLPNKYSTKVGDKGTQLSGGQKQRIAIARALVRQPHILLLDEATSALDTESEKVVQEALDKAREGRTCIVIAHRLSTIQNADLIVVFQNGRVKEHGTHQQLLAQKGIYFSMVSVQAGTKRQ

## COc1cc2c(cc1OC)CN(CCc1ccc(NC(=O)c3ccc(Cl)c4c(=O)c5cccc(OC)c5[nH]c34)cc1)CC2 [4a, 1-Chloro-N-(4-(2-(6,7-dimethoxy-1,2,3,4-tetrahydroisoquinolin-2-yl)ethyl)phenyl)-5-methoxyacridone-4-carboxamide]
Human Pgp
  logIC50: 0.58±0.04

## COc1cc2c(cc1OC)CN(CCc1ccc(NC(=O)c3ccc(F)c4c(=O)c5cccc(OC)c5[nH]c34)cc1)CC2 [4b, N-(4-(2-(6,7-dimethoxy-1,2,3,4-tetrahydroisoquinolin-2-yl)ethyl)phenyl)-1-fluoro-5-methoxyacridone-4-carboxamide]
Human Pgp
  logIC50: 0.24±0.04
Human Pgp; human, pH 7.4
  IC50 times higher than 1: about 4 times

## COc1cc2c(cc1OC)CN(CCc1ccc(NC(=O)c3ccc([N+](=O)[O-])c4c(=O)c5cccc(OC)c5[nH]c34)cc1)CC2 [4c, N-(4-(2-(6,7-dimethoxy-1,2,3,4-tetrahydroisoquinolin-2-yl)ethyl)phenyl)-5-methoxy-1-nitroacridone-4-carboxamide]
Human Pgp
  logIC50: 0.21±0.07

## COc1cc2c(cc1OC)CN(CCc1ccc(NC(=O)c3cc(Cl)cc4c(=O)c5cccc(OC)c5[nH]c34)cc1)CC2 [4d, 2-Chloro-N-(4-(2-(6,7-dimethoxy-1,2,3,4-tetrahydroisoquinolin-2-yl)ethyl)phenyl)-5-methoxyacridone-4-carboxamide]
Human Pgp
  logIC50: 0.14±0.08

## COc1cc2c(cc1OC)CN(CCc1ccc(NC(=O)c3cc(F)cc4c(=O)c5cccc(OC)c5[nH]c34)cc1)CC2 [4e, N-(4-(2-(6,7-dimethoxy-1,2,3,4-tetrahydroisoquinolin-2-yl)ethyl)phenyl)-2-fluoro-5-methoxyacridone-4-carboxamide]
Human Pgp
  logIC50: −0.21±0.08

## COc1cc2c(cc1OC)CN(CCc1ccc(NC(=O)c3ccc([18F])c4c(=O)c5cccc(OC)c5[nH]c34)cc1)CC2 [[^18F]4b, 1-[^18F]fluoroelacridar]
Pgp/BCRP at the BBB [1]
  brain activity uptake increase after unlabelled 1 (group 2 vs group 1): 9.5 times
[2]; rat brain extracts, 40 min after injection, HPLC
  total radioactivity in brain in the form of unchanged tracer: > 90%
[2]; rat plasma, 40 min sample
  total radioactivity in the form of unchanged tracer, HPLC of SPE fraction 3: 72±27%
[3]
  protein-bound in rat plasma: 98.0±1.7%

## COc1cc2c(cc1OC)CN(CCc1ccc(NC(=O)c3cccc4c(=O)c5cccc(OC)c5[nH]c34)cc1)CC2 [compound 1, elacridar]
Human Pgp; human, pH 7.4
  Maximal inhibitory effect (%): 100%
Pgp/BCRP at the BBB [4]
  dose at which brain uptake of [11C]1 started to increase: greater than 0.1 mg/kg
  half-maximum effect dose for increase of [11C]1 brain uptake: 1.55 mg/kg
Pgp
  stimulation of ATPase activity: does not stimulate

## COc1cc2c(cc1OC)CN(CCc1ccc(NC(=O)c3cc(OC)c(OC)cc3NC(=O)c3cnc4ccccc4c3)cc1)CC2 [tariquidar]
Human BCRP
  BCRP transport: avid substrate of BCRP
